# Test results as given in ChEMBL document CHEMBL5104115, “Design, synthesis of novel triptolide-glucose conjugates targeting glucose Transporter-1 and their selective antitumor effect” (Eur J Med Chem, 2022).
# Calls of active or inactive are those of the source. No cut-off for these calls is given here.
# Experiments:
# [1] = Octanol-water partition coefficient, logD of the compound in PBS at pH 7.4 by liquid chromatography based mass spectrometric analysis; format: physicochemical
# Summary of the method: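 Shake-flask method: 3.0 mg compound dissolved in PBS-saturated n-octanol and rotated 24 h at room temperature. The octanol phase was then mixed with octanol-saturated PBS, rotated another 24 h and centrifuged. Both phases quantified by LC-MS against a standard curve, and log P = log(C octanol/C water).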
# NCI-H460 [2] = assay: Induction of apoptosis in human NCI-H460 cells assessed as necrotic cells at 50 uM measured after 48 hrs by Annexin V-FITC/PI staining method (reference value: 1.62%); format: functional
# [3] = Stability in mouse serum measured after 8 hrs by HPLC analysis; format: ADME, cell-free
# NCI-H460 [4] = assay: Induction of apoptosis in human NCI-H460 cells assessed as late apoptotic cells at 50 uM measured after 48 hrs by Annexin V-FITC/PI staining method (reference value: 8.47%); format: functional
# NCI-H460 [5] = assay: Induction of apoptosis in human NCI-H460 cells assessed as necrotic cells at 20 uM measured after 48 hrs by Annexin V-FITC/PI staining method (reference value: 1.62%); format: functional
# [6] = Toxicity in BALB/c nude mouse xenografted with human NCI-H1975 cells assessed as irregular spermatogenic tubules at 2 mg/kg administered ip, qd for 2 weeks; conditions: in vivo, 336 h
# NCI-H460 [7] = assay: Induction of apoptosis in human NCI-H460 cells assessed as viable cells at 20 uM measured after 48 hrs by Annexin V-FITC/PI staining method (reference value: 86.7%); format: functional; conditions: read-out: Activity
# [8] = Drug distribution in NCI-H1975 tumor bearing nude mouse model assessed as tumor to lung ratio of triptolide metabolite at 2 mg/kg, iv by LC-MS analysis; format: ADME, organism-based; conditions: in vivo
# Summary of the method: (§1)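 NCI-H1975 xenograft mice, tumors about 500 mm3, 3 per group, fasted 12 h with water available. Given 2 mg/kg iv and sacrificed 1 h later. Heart, liver, lung, kidney and tumor weighed and flash-frozen. 1.0 g tissue homogenized in 2.0 mL saline, methanol-precipitated, reconstituted. Parent, triptolide succinate and triptolide measured by LC-MS; tumor/organ ratios calculated.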
# NCI-H460 [9] = assay: Induction of ROS accumulation in human NCI-H460 cells measured upto 20 uM after 42 to 48 hrs by DCFH-DA staining based flow cytometric analysis; format: functional, cell-based; conditions: time 42-48 hrs
# Summary of the method: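 NCI-H460 cells exposed 42 h or 48 h. Cells suspended in 1% BSA DPBS, loaded with DCFH-DA (0.2 µL of 10 mM stock per 200 µL) for 30 min in the dark, washed, analyzed by flow cytometry. DCF fluorescence expressed as percentage relative to untreated control from histograms, ≥3 replicates.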
# NCI-H1975 [10] = assay: Cytotoxicity against Glut1 knocked down human NCI-H1975 cells transfected with KD2 assessed as decrease in cell viability incubated for 72 hrs by MTT assay; format: functional, cell-based; conditions: NCI-H1975, 72 h
# Summary of the method: (§2)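 Stable Glut-1 knockdown (KD1, KD2, vector KD V) or overexpression (OE, vector OE V) NCI-H1975 cells made by 12 h lentiviral infection, 72 h culture, then 14 days puromycin selection; Glut-1 confirmed by Western blot. Cells seeded at 4000/well overnight, dosed over a concentration range or DMSO for 72 h. MTT read at 570 nm; IC50 from ≥3 replicates.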
# [11] = MRT (0 to 3 hrs) in NCI-H1975 tumor bearing nude mouse model serum at 1 mg/kg, iv; format: ADME, organism-based
# NCI-H1975 (Homo sapiens) = assay: Antineoplastic activity against human NCI-H1975 cells xenografted in BALB/c nude mouse assessed as tumor growth inhibition at 1 to 2 mg/kg, ip, qd for 2 weeks; conditions: dose 1-2 mg/kg
# [12] = Cytotoxicity against human L02 cells incubated for 72 hrs by MTT assay; format: toxicity, cell-based
# Summary of the method: (§3)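 Cells seeded at 4000/well, incubated overnight, then exposed to a range of concentrations, or DMSO vehicle, for 72 h. MTT (5 mg/mL solution) added for 4 h and formazan dissolved in DMSO. Absorbance read at 570 nm, and IC50 derived from the curves. Tumor lines were grown in RPMI 1640; HUVEC, HaCaT and LO2 were grown in DMEM, each with 10% FBS at 37 °C and 5% CO2.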
# [13] = Drug distribution in NCI-H1975 tumor bearing nude mouse model assessed as tumor to kidney ratio of triptolide metabolite at 2 mg/kg, iv by LC-MS analysis; format: ADME, organism-based; conditions: in vivo; summary of the method: as §1
# NCI-H460 [14] = assay: Induction of apoptosis in human NCI-H460 cells assessed as early apoptotic cells at 20 uM measured after 48 hrs by Annexin V-FITC/PI staining method (reference value: 3.26%); format: functional
# [15] = Drug distribution in NCI-H1975 tumor bearing nude mouse model assessed as tumor to heart ratio of triptolide metabolite at 2 mg/kg, iv by LC-MS analysis; format: ADME, organism-based; conditions: in vivo; summary of the method: as §1
# NCI-H460 [16] = assay: Cytotoxicity against human NCI-H460 cells incubated for 72 hrs by MTT assay; format: functional, cell-based; conditions: NCI-H460, 72 h; summary of the method: as §3
# NCI-H1975 [17] = assay: Cytotoxicity against human NCI-H1975 cells incubated for 72 hrs by MTT assay; format: functional, cell-based; conditions: NCI-H1975, 72 h; summary of the method: as §3
# [18] = Stability in NCI-H1975 tumor bearing nude mouse model plasma at 1 mg/kg, iv; format: ADME, organism-based; conditions: in vivo
# NCI-H1975 [19] = assay: Cytotoxicity against Glut1 knocked down human NCI-H1975 cells transfected with KD1 assessed as decrease in cell viability incubated for 72 hrs by MTT assay; format: functional, cell-based; conditions: NCI-H1975, 72 h; summary of the method: as §2
# [20] = AUC (0 to 3 hrs) in NCI-H1975 tumor bearing nude mouse model serum at 1 mg/kg, iv; format: ADME, organism-based; design: time < 3 hr, dose 1 mg/kg, route iv
# NCI-H460 [21] = assay: Induction of apoptosis in human NCI-H460 cells assessed as viable cells at 1 uM measured after 48 hrs by Annexin V-FITC/PI staining method (reference value: 86.7%); format: functional; conditions: read-out: Activity
# [22] = Toxicity in BALB/c nude mouse xenografted with human NCI-H1975 cells assessed as reduction of cytoplasmic nuclei at 2 mg/kg administered ip, qd for 2 weeks; conditions: in vivo, 336 h
# NCI-H460 [23] = assay: Induction of apoptosis in human NCI-H460 cells assessed as viable cells at 50 uM measured after 48 hrs by Annexin V-FITC/PI staining method (reference value: 86.7%); format: functional; conditions: read-out: Activity
# [24] = Cytotoxicity against HUVEC transfected with OE V overexpressing Glut1assessed as decrease in cell viability incubated for 72 hrs by MTT assay; format: toxicity, cell-based; conditions: human, HUVEC cells transfected with OE V overexpressing Glut1
# Summary of the method: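 HUVEC kept in DMEM with 10% FBS, made to overexpress Glut-1 (OE) or carry vector (OE V) by lentiviral infection and puromycin selection for 14 days, with Western blot check. Seeded at 4000 cells/well, treated over a concentration range or DMSO for 72 h, then MTT at 570 nm. IC50 taken from at least three replicates.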
# HCT-116 = assay: Cytotoxicity against human HCT-116 cells incubated for 72 hrs by MTT assay; format: functional, cell-based; conditions: HCT-116, 72 h; summary of the method: as §3
# [25] = Toxicity in BALB/c nude mouse xenografted with human NCI-H1975 cells assessed as morphological changes in testis at 1 mg/kg administered ip, qd for 2 weeks; conditions: in vivo, 336 h
compound,measurement,setting,value
CC(C)[C@]12O[C@H]1[C@@H]1O[C@]13[C@]1(O[C@H]1C[C@H]1C4=C(CC[C@@]13C)C(=O)OC4)[C@@H]2OC(=O)CCC(=O)O[C@H]1C(O)O[C@H](CO)[C@@H](O)[C@@H]1O (some centres not stated),logD,[1],-0.347
same,Activity,NCI-H460 [2],5.77%
same,Stability,[3],Stable
same,Activity,NCI-H460 [4],21.4%
same,Activity,NCI-H460 [5],4.89%
same,Activity,[6],Toxic
same,viability at 20 µM,NCI-H460 [7],32.6%
same,Ratio,[8],15.5
same,Activity,NCI-H460 [9],Active
same,IC50,NCI-H1975 [10],11600 nM
same,MRT last,[11],33.6 min
same,Activity,NCI-H1975 (Homo sapiens),Active
same,IC50 at 72 h,[12],1320 nM
same,Ratio,[13],18.8
same,Activity,NCI-H460 [14],35.1%
same,Ratio,[15],7.3
same,IC50,NCI-H460 [16],870 nM
same,IC50,NCI-H1975 [17],2040 nM
same,Stability,[18],Unstable
same,IC50,NCI-H1975 [19],7010 nM
same,AUC(0-t) at 3 h,[20],83.6 µM·h
same,viability at 1 µM,NCI-H460 [21],84.6%
same,Activity,[22],Toxic
same,viability at 50 µM,NCI-H460 [23],22.7%
same,IC50 at 72 h,[24],9220 nM
same,IC50,HCT-116,1950 nM
same,Activity,[25],Non-Toxic
